Our source for the MIC, inhibition and Activity values is ChEMBL document CHEMBL3297718, “Ultrasound-assisted one-pot four-component synthesis of novel 2-amino-3-cyanopyridine derivatives bearing 5-imidazopyrazole scaffold and their biological broadcast” (Eur J Med Chem, 2014).

Each structure is given as a SMILES string. Values after ≈ are worked out from the molar mass of the structure shown.

In one data set the test system is Salmonella typhi. Nature of the data set: Antimicrobial activity against Salmonella typhi MTCC 98 by broth microdilution method. The note with it: Salmonella enterica. In kind it is functional, Salmonella enterica subsp. enterica serovar Typhi. (Broth dilution looks for growth in wells or tubes with falling amounts of substance.)
A further data set deals with Candida albicans. Nature of the data set: Antimicrobial activity against Candida albicans MTCC 227 by broth microdilution method. In kind it is functional. Summed up:
(§1)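 Broth microdilution following NCCLS. Compounds were diluted in 2% DMSO in water. Fungi were grown in Sabouraud dextrose broth. Inoculum was set to 10⁸ CFU mL⁻¹ by turbidity. A primary serial-dilution screen was followed by a secondary set of lower dilutions for primary actives. Tubes were incubated at 37 °C, with growth noted at 24 and 48 h. MIC was the highest dilution preventing turbidity after spot subculture.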

The test system of a further data set is Aspergillus fumigatus. Nature of the data set: Antimicrobial activity against Aspergillus fumigatus MTCC 3008 by broth microdilution method. In kind it is functional. Summed up: as §1
The subject of a further data set is Clostridium tetani. The data set is described as follows: Antimicrobial activity against Clostridium tetani MTCC 449 by broth microdilution method. In kind it is functional.
The next data set has as its system Bacillus subtilis. Nature of the data set: Antimicrobial activity against Bacillus subtilis MTCC 441 by broth microdilution method. Type of data set: functional. Summed up: as §1
In a further data set the test system is Escherichia coli. The data set is described as follows: Antimicrobial activity against Escherichia coli MTCC 443 by broth microdilution method. Type of data set: functional. Summed up:
as §1

Another data set has as its system Vibrio cholerae. The data set is described as follows: Antimicrobial activity against Vibrio cholerae MTCC 3906 by broth microdilution method. Type of data set: functional.
For data set [1], the system named is Mycobacterium tuberculosis. Nature of the data set: Antitubercular activity against Mycobacterium tuberculosis H37Rv at 250 ug/ml. In kind it is functional.
For another data set, the system named is Streptococcus pneumoniae. The data set is described as follows: Antimicrobial activity against Streptococcus pneumoniae MTCC 1936 by broth microdilution method. Type of data set: functional.
Data set [2] can be described thus: Antioxidant activity assessed as ferric ion reducing activity using fe3+-TPTZ at 200 mg/ml measured as ascorbic acid per 100 g sample by FRAP assay. Type of data set: physicochemical. The procedure, abridged:
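FRAP assay, modified Benzie–Strain. Reagent combined TPTZ in 40 mM HCl, aqueous FeCl₃·6H₂O and acetate buffer at pH 3.6. Sample solution was mixed with 3 mL reagent and incubated 25 min at 37 °C. Fe(II)–TPTZ absorbance was read at 593 nm against an ascorbic acid standard. Results are given as ascorbic equivalents, mmol/100 g compound.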

Data set [3] concerns Mycobacterium tuberculosis. The data set is described as follows: Antitubercular activity against Mycobacterium tuberculosis H37Rv. In kind it is functional. Summed up: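 M. tuberculosis H37Rv was grown on Lowenstein–Jensen medium with compound at a single concentration of 250, and compared against control tubes of medium alone with the organism. Results are given as % inhibition, and the concentration giving complete inhibition of colonies was taken as the active concentration.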

On to `Cc1cn(-c2c(-c3cc(-c4ccccc4)nc(N)c3C#N)c(C)nn2-c2ccccc2)cn1`, for which the MIC was 250 µg/mL (≈ 579 µM) against Salmonella typhi; above 1000 µg/mL against Candida albicans; above 1000 µg/mL in the data set with Aspergillus fumigatus; 500 µg/mL (≈ 1160 µM) in the data set with Clostridium tetani; 100 µg/mL (≈ 232 µM) with Bacillus subtilis; 200 µg/mL (≈ 463 µM) against Escherichia coli. Moreover, the MIC with Vibrio cholerae turned out to be 200 µg/mL (≈ 463 µM); against Streptococcus pneumoniae, 500 µg/mL (≈ 1160 µM). Further, the inhibition at 250 µg/mL in data set [1] amounted to 84%. Also, the Activity in [2] came to 401.81 mmol.
As for `Cc1cn(-c2c(-c3cc(-c4ccc(Cl)cc4)nc(N)c3C#N)c(C)nn2-c2ccccc2)cn1`, the MIC against Salmonella typhi is 250 µg/mL (≈ 537 µM); against Candida albicans, 1000 µg/mL (≈ 2150 µM); in the data set with Aspergillus fumigatus, 500 µg/mL (≈ 1070 µM); against Clostridium tetani, 500 µg/mL (≈ 1070 µM); against Bacillus subtilis it was 500 µg/mL (≈ 1070 µM); in the data set with Escherichia coli, 200 µg/mL (≈ 429 µM). Besides, the MIC is 250 µg/mL (≈ 537 µM) with Vibrio cholerae and 200 µg/mL (≈ 429 µM) against Streptococcus pneumoniae. Besides, in [1], the inhibition at 250 µg/mL worked out at 22%. Further, the Activity in [2] was 404.8 mmol.
On to `Cc1cn(-c2c(-c3cc(-c4cc5ccccc5oc4=O)nc(N)c3C#N)c(C)nn2-c2ccccc2)cn1`, for which the MIC came to 250 µg/mL (≈ 500 µM) with Candida albicans; 500 µg/mL (≈ 1000 µM) with Aspergillus fumigatus; 200 µg/mL (≈ 400 µM) against Bacillus subtilis; 250 µg/mL (≈ 500 µM) against Escherichia coli; 100 µg/mL (≈ 200 µM) against Streptococcus pneumoniae. The Activity in data set [2] was determined as 433.44 mmol.
With `NNC(=O)c1ccncc1` [ISONIAZID], it took 0.2 µg/mL (≈ 1.46 µM) to inhibit growth in data set [3] (MIC).
Turning to `Cc1nn(-c2ccccc2)c(-n2ccnc2)c1-c1cc(-c2ccc(-c3ccccc3)cc2)nc(N)c1C#N`, the minimum inhibitory concentration (MIC) against Salmonella typhi was determined as 125 µg/mL (≈ 253 µM); with Candida albicans, 500 µg/mL (≈ 1010 µM); in the data set with Aspergillus fumigatus, 500 µg/mL (≈ 1010 µM); against Clostridium tetani, 250 µg/mL (≈ 507 µM); in the data set with Bacillus subtilis, 500 µg/mL (≈ 1010 µM); against Escherichia coli, 100 µg/mL (≈ 203 µM). Besides, the MIC with Vibrio cholerae and against Streptococcus pneumoniae was 500 µg/mL (≈ 1010 µM) in each case. Besides, 250 µg/mL produced 45% inhibition in data set [1]. Also, in [2], the Activity was found to be 497.1 mmol.
Regarding `Cc1nn(-c2ccccc2)c(-n2ccnc2)c1-c1cc(-c2ccccc2)nc(N)c1C#N`, the MIC in the data set on Salmonella typhi came to 200 µg/mL (≈ 479 µM); against Candida albicans, 1000 µg/mL (≈ 2400 µM); in the data set on Aspergillus fumigatus it was 1000 µg/mL (≈ 2400 µM); with Clostridium tetani, 250 µg/mL (≈ 599 µM); in the data set with Bacillus subtilis, 200 µg/mL (≈ 479 µM); in the data set with Escherichia coli, 250 µg/mL (≈ 599 µM). Further, the MIC against Vibrio cholerae and with Streptococcus pneumoniae was 250 µg/mL (≈ 599 µM) in each case. This molecule displayed an inhibition at 250 µg/mL in data set [1] of 25%. Besides, in data set [2], the Activity stood at 427.08 mmol.
Consider `Cc1cn(-c2c(-c3cc(-c4ccc(F)cc4)nc(N)c3C#N)c(C)nn2-c2ccccc2)cn1`, for which the MIC is 250 µg/mL (≈ 556 µM) in the data set with Salmonella typhi; above 1000 µg/mL in the data set on Candida albicans; 1000 µg/mL (≈ 2220 µM) against Aspergillus fumigatus; 250 µg/mL (≈ 556 µM) against Clostridium tetani; 500 µg/mL (≈ 1110 µM) against Bacillus subtilis; 500 µg/mL (≈ 1110 µM) in the data set with Escherichia coli. In addition, the MIC in the data set on Vibrio cholerae and against Streptococcus pneumoniae was 100 µg/mL (≈ 222 µM) each time. At 250 µg/mL the inhibition in [1] was 62%. Further, in [2], the Activity was 392.66 mmol.
Regarding `Cc1nn(-c2ccccc2)c(-n2ccnc2)c1-c1cc(-c2ccc(Br)cc2)nc(N)c1C#N`, the MIC was 200 µg/mL (≈ 403 µM) against Salmonella typhi; 500 µg/mL (≈ 1010 µM) in the data set with Candida albicans; 500 µg/mL (≈ 1010 µM) in the data set on Aspergillus fumigatus; 200 µg/mL (≈ 403 µM) with Clostridium tetani; 200 µg/mL (≈ 403 µM) with Bacillus subtilis; 100 µg/mL (≈ 201 µM) with Escherichia coli. Moreover, the MIC against Vibrio cholerae and against Streptococcus pneumoniae was 200 µg/mL (≈ 403 µM) throughout. Besides, testing at 250 µg/mL in data set [1] gave an inhibition of 37%. The Activity in data set [2] worked out at 67.63 mmol.
As to `Cc1nn(-c2ccccc2)c(-n2ccnc2)c1-c1cc(-c2ccc(Cl)cc2)nc(N)c1C#N`, the MIC against Salmonella typhi was found to be 200 µg/mL (≈ 443 µM); in the data set with Candida albicans it was 1000 µg/mL (≈ 2210 µM); in the data set with Aspergillus fumigatus, 500 µg/mL (≈ 1110 µM); in the data set with Clostridium tetani, 500 µg/mL (≈ 1110 µM); against Bacillus subtilis it was 500 µg/mL (≈ 1110 µM); in the data set on Escherichia coli it was 62.5 µg/mL (≈ 138 µM). The MIC in the data set on Vibrio cholerae stood at 500 µg/mL (≈ 1110 µM); against Streptococcus pneumoniae, 100 µg/mL (≈ 221 µM). Also, at 250 µg/mL the inhibition in data set [1] was 16%. Moreover, the Activity in data set [2] was determined as 490.33 mmol.
For `COC1=CC(=O)C[C@@H](C)[C@]12Oc1c(Cl)c(OC)cc(OC)c1C2=O` [GRISEOFULVIN], the MIC in the data set on Candida albicans amounted to 500 µg/mL (≈ 1420 µM); in the data set with Aspergillus fumigatus, 100 µg/mL (≈ 283 µM).

The MIC is the least concentration at which growth counts as inhibited. Low values mean a more susceptible organism, high ones a less susceptible organism. By inhibition is commonly meant the share of the control response that was lost under treatment.
